Results from ChEMBL document CHEMBL1795219, “4-alkoxy-3-arylfuran-2(5H)-ones as inhibitors of tyrosyl-tRNA synthetase: synthesis, molecular docking and antibacterial evaluation” (Bioorg Med Chem, 2011).
≈ marks a conversion by molar mass, not a printed value.

Tests used:
[1] = Inhibition of Staphylococcus aureus TyrRS expressed in Escherichia coli using L-[ring-3,5-3H] tyrosine preincubated for 10 mins by scintillation counting
How it was run: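 Aminoacylation assay with purified TyrRS (0.2 nM). Enzyme preincubated with a range of inhibitor concentrations for 10 min at room temperature, then prewarmed mix added at 37 °C. Final mix: 100 mM Tris/Cl pH 7.9, 50 mM KCl, 16 mM MgCl2, 5 mM ATP, 3 mM DTT, 4 mg/ml E. coli MRE600 tRNA, 10 uM tritiated L-tyrosine. Stopped at intervals in ice-cold 7% TCA, filtered, scintillation counted. Rate linear, under 50% tRNA acylation. IC50 is the concentration halving activity.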

Bacillus subtilis = assay: Antibacterial activity against Bacillus subtilis ATCC 6633 after 24 hrs by MTT colorimetric method; format: functional; details: ATCC 6633, 24 h
Candida albicans = assay: Antibacterial activity against Candida albicans ATCC 10231 after 48 hrs by MTT colorimetric method; format: functional; details: ATCC 10231, 48 h
Staphylococcus aureus = assay: Antibacterial activity against Staphylococcus aureus ATCC 25923 after 24 hrs by MTT colorimetric method; format: functional; details: ATCC 25923, 24 h
Escherichia coli = assay: Antibacterial activity against Escherichia coli ATCC 35218 after 24 hrs by MTT colorimetric method; format: functional; details: ATCC 35218, 24 h

SMILES | IC50 [1] | MIC50 (Bacillus subtilis) | MIC50 (Candida albicans) | MIC50 (Staphylococcus aureus) | MIC50 (Escherichia coli)
O=C1OCC(OCCNCc2ccccc2)=C1c1ccccc1 | > 100 µM | – | – | – | –
O=C1OCC(OCCNNc2ccc([N+](=O)[O-])cc2)=C1c1ccccc1 | > 100 µM | – | – | – | –
COc1ccc(C2=C(OCCNC3CCCCC3)COC2=O)cc1OC | > 100 µM | – | – | – | –
COc1ccc(C2=C(OCCN3CCCCC3)COC2=O)cc1OC | > 100 µM | – | – | – | –
COc1ccc(C2=C(OCCN3CCN(C)CC3)COC2=O)cc1OC | > 100 µM | – | – | – | –
CN1CCN(CCOC2=C(c3ccc(Cl)c(Cl)c3)C(=O)OC2)CC1 | > 100 µM | – | – | – | –
O=C1OCC(OCCN2CCCCC2)=C1c1ccc(F)c(F)c1 | > 100 µM | – | – | – | –
NC[C@H]1O[C@H](O[C@H]2[C@H](O)[C@@H](O[C@H]3O[C@H](CO)[C@@H](O)[C@H](N)[C@H]3O)[C@H](N)C[C@@H]2N)[C@H](O)[C@@H](O)[C@@H]1O [KANAMYCIN] | – | 0.48 µg/mL (≈ 0.991 µM) | – | 1.2 µg/mL (≈ 2.48 µM) | –
CC(=O)N1CCN(c2ccc(OCC3COC(Cn4ccnc4)(c4ccc(Cl)cc4Cl)O3)cc2)CC1 (configuration not stated) [KETOCONAZOLE] | – | – | 3.8 µg/mL (≈ 7.15 µM) | – | –
CC1(C)S[C@@H]2[C@H](NC(=O)Cc3ccccc3)C(=O)N2[C@H]1C(=O)O [PENICILLIN G] | – | – | – | – | 2.7 µg/mL (≈ 8.07 µM)

The next lines start with the values.

IC50 [1] | MIC50 (Bacillus subtilis) | MIC50 (Candida albicans) | MIC50 (Staphylococcus aureus) | MIC50 (Escherichia coli) | SMILES
29.1 µM | > 50 µg/mL | > 50 µg/mL | 34.3 µg/mL (≈ 131 µM) | > 50 µg/mL | CCCNCCOC1=C(c2ccccc2)C(=O)OC1
71.9 µM | – | – | – | – | CCCCNCCOC1=C(c2ccccc2)C(=O)OC1
87.4 µM | – | – | – | – | O=C1OCC(OCCNC2CCCCC2)=C1c1ccccc1
53.6 µM | – | – | – | – | O=C1OCC(OCCN2CCCCC2)=C1c1ccccc1
35.5 µM | – | – | – | – | O=C1OCC(OCCN2CCCC2)=C1c1ccccc1
6.2 µM | 47.4 µg/mL (≈ 164 µM) | 34.2 µg/mL (≈ 118 µM) | 10.4 µg/mL (≈ 35.9 µM) | > 50 µg/mL | O=C1OCC(OCCN2CCOCC2)=C1c1ccccc1
8.6 µM | > 50 µg/mL | > 50 µg/mL | 16.5 µg/mL (≈ 54.6 µM) | > 50 µg/mL | CN1CCN(CCOC2=C(c3ccccc3)C(=O)OC2)CC1
20.5 µM | – | – | – | – | O=C1OCC(OCCN2CCOCC2)=C1c1cccc(Cl)c1
24.3 µM | > 50 µg/mL | > 50 µg/mL | 25.5 µg/mL (≈ 69.3 µM) | > 50 µg/mL | O=C1OCC(OCCN2CCOCC2)=C1c1cccc(Br)c1
37.5 µM | > 50 µg/mL | > 50 µg/mL | 40.8 µg/mL (≈ 128 µM) | > 50 µg/mL | COc1cccc(C2=C(OCCN3CCOCC3)COC2=O)c1
0.62 µM | 8.6 µg/mL (≈ 26.6 µM) | 2.9 µg/mL (≈ 8.96 µM) | 1.3 µg/mL (≈ 4.02 µM) | > 50 µg/mL | O=C1OCC(OCCN2CCOCC2)=C1c1ccc(Cl)cc1
2.4 µM | 15.8 µg/mL (≈ 42.9 µM) | 12.7 µg/mL (≈ 34.5 µM) | 3 µg/mL (≈ 8.15 µM) | > 50 µg/mL | O=C1OCC(OCCN2CCOCC2)=C1c1ccc(Br)cc1
32.8 µM | – | – | – | – | COc1ccc(C2=C(OCCN3CCOCC3)COC2=O)cc1
25.6 µM | 47.4 µg/mL (≈ 155 µM) | 47.2 µg/mL (≈ 155 µM) | 34.3 µg/mL (≈ 112 µM) | > 50 µg/mL | O=C1OCC(OCCN2CCOCC2)=C1c1cccc(O)c1
0.1 µM | 2.1 µg/mL (≈ 6.88 µM) | 1.1 µg/mL (≈ 3.6 µM) | 0.23 µg/mL (≈ 0.753 µM) | > 50 µg/mL | O=C1OCC(OCCN2CCOCC2)=C1c1ccc(O)cc1
